Reference: ChEMBL document CHEMBL1177717, “Mercaptophosphonate compounds as broad-spectrum inhibitors of the metallo-beta-lactamases” (J Med Chem, 2010)

Experiments:
[1] = molecular target: Metallo-beta-lactamase type 2 (Aeromonas hydrophila, UniProt P26918); test: Inhibition of Aeromonas hydrophila cphA
Method in brief: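 Purified CphA (0.2–0.8 nM) in 15 mM cacodylate pH 6.5 with 20 μg/mL BSA and no added Zn2+ (Zn2+ below 0.4 μM). Enzyme was preincubated with 100 μM inhibitor for 30 min at 37 C. Imipenem was then added and its hydrolysis followed by absorbance at 300 nm. Competitive Ki determined; SD below 10%.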

[2] = Inhibition of VIM4 in presence of Zn+ chelator
Method in brief: (§1)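 Purified VIM-4 (0.2–0.8 nM) in 10 mM HEPES pH 7.2 with 20 μg/mL BSA, run without added Zn2+ (Zn2+ below 0.4 μM) or with 50 μM ZnCl2 final. Enzyme was preincubated with 100 μM inhibitor for 30 min at 37 C. Nitrocefin hydrolysis followed at 482 nm. Ki determined; SD below 10%.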

[3] = Inhibition of VIM4 in absence of Zn+ chelator; method in brief: as §1
[4] = molecular target: T1, Beta-lactamase L1 (Stenotrophomonas maltophilia, UniProt P52700); test: Inhibition of Stenotrophomonas maltophilia beta lactamase L1 in presence of Zn+ chelator
Method in brief: (§2)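 Purified L1 (0.2–0.8 nM) in 20 mM HEPES pH 7.0 with 20 μg/mL BSA, run without added Zn2+ (Zn2+ below 0.4 μM) or with 50 μM ZnCl2 final. Enzyme was preincubated with 100 μM inhibitor for 30 min at 37 C. Imipenem hydrolysis followed at 300 nm. Ki determined; SD below 10%.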

[5] = molecular target: T1, Beta-lactamase L1; test: Inhibition of Stenotrophomonas maltophilia beta lactamase L1 in absence of Zn+ chelator; method in brief: as §2
[6] = molecular target: Intestinal-type alkaline phosphatase (Bos taurus, UniProt P19111); test: Inhibition of bovine intestinal alkaline phosphatase
[7] = Inhibition of Escherichia coli alkaline phosphatase

Sequence of Metallo-beta-lactamase type 2 (P26918 whole entry): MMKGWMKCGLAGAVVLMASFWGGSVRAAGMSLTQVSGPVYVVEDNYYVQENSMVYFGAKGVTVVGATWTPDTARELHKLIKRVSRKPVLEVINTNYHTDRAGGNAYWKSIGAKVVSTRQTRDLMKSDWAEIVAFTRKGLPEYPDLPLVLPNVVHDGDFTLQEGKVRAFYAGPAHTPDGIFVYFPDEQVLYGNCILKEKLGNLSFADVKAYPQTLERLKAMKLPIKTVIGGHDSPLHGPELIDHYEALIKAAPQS
T1 sequence (P52700 whole entry): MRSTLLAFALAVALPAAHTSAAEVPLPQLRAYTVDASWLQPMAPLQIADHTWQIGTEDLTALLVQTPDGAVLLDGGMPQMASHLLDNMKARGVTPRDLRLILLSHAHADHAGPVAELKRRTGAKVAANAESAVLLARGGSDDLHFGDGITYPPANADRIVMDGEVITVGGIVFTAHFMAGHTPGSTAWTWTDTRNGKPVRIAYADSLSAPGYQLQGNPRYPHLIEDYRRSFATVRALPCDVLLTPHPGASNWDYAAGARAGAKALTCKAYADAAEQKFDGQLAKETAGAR
Sequence of Intestinal-type alkaline phosphatase (P19111 whole entry): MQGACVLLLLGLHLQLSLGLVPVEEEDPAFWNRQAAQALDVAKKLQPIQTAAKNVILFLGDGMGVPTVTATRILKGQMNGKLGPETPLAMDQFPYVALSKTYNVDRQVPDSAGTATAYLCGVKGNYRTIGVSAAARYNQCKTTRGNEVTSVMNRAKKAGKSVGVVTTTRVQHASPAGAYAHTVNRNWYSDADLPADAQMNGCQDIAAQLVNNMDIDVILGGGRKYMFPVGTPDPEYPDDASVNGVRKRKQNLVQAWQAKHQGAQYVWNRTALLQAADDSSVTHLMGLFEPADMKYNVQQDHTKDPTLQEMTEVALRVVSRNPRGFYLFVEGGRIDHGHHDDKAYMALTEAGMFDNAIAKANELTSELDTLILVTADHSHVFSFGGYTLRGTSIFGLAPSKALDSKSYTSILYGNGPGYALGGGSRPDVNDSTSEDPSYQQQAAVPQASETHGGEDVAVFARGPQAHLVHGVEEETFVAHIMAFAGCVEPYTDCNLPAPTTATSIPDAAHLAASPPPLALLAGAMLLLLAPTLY

In the case of `O=P(O)(O)C(S)c1ccccc1` (configuration not stated), the Ki [1] is reported as 11 µM, the Ki [2] is reported as 3 µM and the Ki [3] is reported as 2500 nM. The Ki [4] was 32 µM and the Ki [5] was > 100 µM.

With `O=P(O)(O)c1cc(F)ccc1S` the Ki [1] was > 40 µM, the Ki [2] was 13 µM and the Ki [3] was 2500 nM. It also gave a Ki [4] of 4 µM and a Ki [5] of 40 µM.

For `CC(C)OP(=O)(OC(C)C)c1ccccc1S`, the Ki [1] was > 250 µM, the Ki [2] was > 250 µM and the Ki [3] was > 250000 nM. For the same compound, the Ki [4] was > 250 µM and the Ki [5] was > 250 µM.

Work on `CCC(S)P(=O)(O)O` (configuration not stated) yielded a Ki [1] of 15 µM, a Ki [2] of 6 µM and a Ki [3] of 11000 nM. The Ki [4] was > 40 µM and the Ki [5] was > 80 µM.

`O=P(O)(O)C(S)c1ccc(F)cc1` (configuration not stated) gave a Ki [1] of 1 µM, a Ki [2] of 11 µM and a Ki [3] of 16000 nM. The Ki [4] was 18 µM and the Ki [5] was > 20 µM.

Work on `O=P(O)(O)c1ccccc1S` yielded a Ki [1] of 7 µM, a Ki [2] of 4 µM and a Ki [3] of 2000 nM. For the same compound, the Ki [4] was 12 µM, the Ki [5] was 9 µM and the Ki [6] was 210 nM. For the same compound, the IC50 [7] was < 10 µM.

In the case of `CC(C)OP(=O)(OC(C)C)c1ccccc1CS`, the Ki [1] is reported as 2 µM, the Ki [2] is reported as 12 µM and the Ki [3] is reported as 3000 nM. The Ki [4] was 14 µM and the Ki [5] was 3 µM.

For `O=P(O)(O)c1ccccc1CS`, the Ki [1] was 0.5 µM, the Ki [2] was > 400 µM and the Ki [3] was 1000 nM. The Ki [4] was > 50 µM and the Ki [5] was 2 µM.

With `CCC(S)P(=O)(OC(C)C)OC(C)C` (configuration not stated) the Ki [1] was 2 µM, the Ki [2] was > 20 µM and the Ki [3] was > 20000 nM. For the same compound, the Ki [4] was > 40 µM and the Ki [5] was > 40 µM.

For `O=P(O)(O)C(S)c1ccc(Cl)cc1Cl` (configuration not stated), the Ki [1] was 5 µM, the Ki [2] was 4 µM and the Ki [3] was 1000 nM. The Ki [4] was 0.4 µM and the Ki [5] was 0.4 µM.

In the case of `COc1ccccc1C(S)P(=O)(O)O` (configuration not stated), the Ki [1] is reported as 15 µM, the Ki [2] is reported as 4 µM and the Ki [3] is reported as 2000 nM. For the same compound, the Ki [4] was 4 µM and the Ki [5] was 9 µM.

Compound `O=P(O)(O)C(S)c1ccc(Br)cc1` (configuration not stated) has a Ki [1] of 13 µM, a Ki [2] of 13.5 µM and a Ki [3] of 5500 nM. The Ki [4] was 1.7 µM and the Ki [5] was 8.4 µM.

For `O=P(O)(O)C(S)c1ccc(Cl)cc1` (configuration not stated), the Ki [1] was 24 µM, the Ki [2] was 10 µM and the Ki [3] was 6700 nM. It also gave a Ki [4] of 0.7 µM and a Ki [5] of 3.8 µM.

`CC(C)OP(=O)(OC(C)C)C(S)c1ccccc1` (configuration not stated) [DIISOPROPYL MERCAPTO(PHENYL)METHYLPHOSPHONATE] showed a Ki [1] of 0.25 µM, a Ki [2] of 8 µM and a Ki [3] of 3000 nM. For the same compound, the Ki [4] was 16 µM and the Ki [5] was 20 µM.
